The text below walks through data of ChEMBL document CHEMBL1157953, “Antiviral flavans from the leaves of Pithecellobium clypearia” (J Nat Prod, 2006).

Values after ≈ are worked out from the molar mass of the structure shown.

Series [1] is described as follows: Selectivity index, CC50 for human Hep2 cells to IC50 for Cox B3 virus. Type of series: functional, HEp-2. Put shortly:
(§1)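 SI = CC50/IC50. CC50 came from an MTT assay: confluent monolayers were exposed in triplicate to sample dilutions for 3 days, then MTT was added for 3 h, formazan was dissolved in DMSO, and OD was read at 540/690 nm. CC50 is the concentration cutting viable cells to 50% of control. IC50 came from the CPE reduction assay in the matching cell line.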

Another series has as its system Human alphaherpesvirus 1. In words: Antiviral activity against HSV1 15577 in african green monkey Vero cells assessed as reduction of virus induced cytopathic effect. Type of series: functional, organism-based. To be noted: Human alphaherpesvirus 1, Vero. Put shortly: (§2)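 CPE reduction assay: confluent monolayers received 0.1 mL of 100 TCID50 virus simultaneously with 0.1 mL of serial 2-fold sample dilutions. Samples were dissolved in DMSO, then diluted into maintenance medium (MEM, 1% FBS, gentamicin, L-glutamine). Incubation at 37 °C, 5% CO2 for 4-6 days. CPE was scored 0-4 against virus and cell controls. IC50 is the concentration halving CPE, estimated from plots.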

Series [2] deals with Respiratory syncytial virus. In words: Antiviral activity against RSV Long in human Hep2 cells assessed as reduction of virus induced cytopathic effect. The format is functional, organism-based. To be noted: HEp-2. Put shortly:
as §2

Series [3] can be described thus: Selectivity index, CC50 for human Hep2 cells to IC50 for RSV Long. Type of series: functional, HEp-2. A digest of the protocol: as §1
Series [4] can be described thus: Cytotoxicity against MDCK cells after 3 days by MTT reduction assay. Type of series: cell-based, Canis lupus familiaris. To be noted: dog. Put shortly:
(§3)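 Serial sample dilutions (from 40 mg/mL DMSO stock; top test concentration 1000 µg/mL in maintenance medium, 1% FBS with gentamicin) added in triplicate to confluent monolayers, 37 °C, 5% CO2. After 3 days MTT added for 3 h; formazan dissolved in DMSO, OD read at 540 and 690 nm. CC50 = concentration reducing viable cells to 50% of medium control.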

The nature of series [5]: Selectivity index, CC50 for african green monkey Vero cells to IC50 for HSV1 15577. Type of series: functional. A digest of the protocol: as §1
Series [6] can be described thus: Cytotoxicity against human Hep2 cells after 3 days by MTT reduction assay. Type of series: cell-based, HEp-2. A digest of the protocol:
as §3

Series [7] can be described thus: Cytotoxicity against african green monkey Vero cells after 3 days by MTT reduction assay. The format is cell-based. To be noted: chlorocebus sabaeus. A digest of the protocol:
as §3

Series [8] can be described thus: Selectivity index, CC50 for MDCK cells to IC50 for influenza A virus H1N1 A/NWS/33. The format is functional. Put shortly:
as §1

The subject of a further series is Coxsackievirus B3. In words: Antiviral activity against Cox B3 virus in human Hep2 cells assessed as reduction of virus induced cytopathic effect. Type of series: functional, organism-based. To be noted: Enterovirus B, HEp-2. Put shortly:
as §2

`O=C(Oc1cc(O)c2c(c1)OC(c1cc(O)c(O)c(O)c1)CC2)c1cc(O)c(O)c(O)c1` (stereo not drawn): the “Ratio CC50/IC50” value in [1] was 7.6; in series [3], 19; in [5], 4; in series [8], 7. The IC50 is 30 µg/mL (≈ 67.8 µM) with Human alphaherpesvirus 1, 5 µg/mL (≈ 11.3 µM) in series [2] and 12.5 µg/mL (≈ 28.3 µM) with Coxsackievirus B3. For the same molecule, the CC50 at 72 h in [4] came out at 110 µg/mL (≈ 249 µM); in series [6] it was 95 µg/mL (≈ 215 µM); in series [7] it was 120 µg/mL (≈ 271 µM). Besides, the MNTC at 72 h in series [4] (read-out: MNCC) worked out at 62.5 µg/mL; in series [6] (read-out: MNCC), 25 µg/mL; in series [7] (read-out: MNCC), 31.3 µg/mL.
As to `Nc1nc2c(ncn2COCCO)c(=O)[nH]1` [ACYCLOVIR], the IC50 was 0.25 µg/mL (≈ 1.11 µM) with Human alphaherpesvirus 1 and 25 µg/mL (≈ 111 µM) with Coxsackievirus B3. Besides, the “Ratio CC50/IC50” value in series [5] is reported as greater than 2000. Besides, the CC50 at 72 h in series [7] was greater than 500 µg/mL.
Consider `NC(=O)c1ncn([C@@H]2O[C@H](CO)[C@@H](O)[C@H]2O)n1` [RIBAVIRIN], for which the IC50 in [2] came to 3 µg/mL (≈ 12.3 µM).
